# According to ChEMBL document CHEMBL5576140, “Computational Design of Pore-Forming Peptides with Potent Antimicrobial and Anticancer Activities” (J Med Chem, 2024):
# The source made the active and inactive calls. The rule behind the calls is not given here.
# Tests used:
# HL-60 [1] = assay: pH-dependent anticancer activity against human HL-60 cells in DMEM medium at 10 uM incubated for 1 hr; type: functional, cell-based
# Summary of the method: (§1)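 Cells cultured in RPMI, DMEM or PBS, each adjusted to pH 8, 7 or 6, plus one unadjusted (~7.6). Peptide at 10 μM for only 1 h, to limit pH drift from CO₂-bicarbonate buffering. Cell viability read. Controls were melittin, ampicillin and PBS. Two independent repetitions; effects analysed by ANOVA.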
# Acinetobacter baumannii [2] = assay: Anti-infective activity against Acinetobacter baumannii ATCC 19606 infected in neutropenic CD-1 mouse deep thigh infection model assessed as reduction in bacterial load at 1.33 mg/kg, ip measured after 4 days; type: functional, organism-based; conditions: time 4.0 day
# Summary of the method: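 Neutropenic mice infected intramuscularly in right thigh with 10⁶ cells per mL A. baumannii ATCC 19606; single intraperitoneal peptide dose at 10× MIC; bacterial load determined 4 days after treatment (euthanized day 8); n = 6 per group from three inocula; one-way ANOVA with Dunnett's test versus untreated.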
# HCT-116 [3] = assay: pH-dependent anticancer activity against human HCT-116 cells in RPMI medium at 10 uM incubated for 1 hr; type: functional, cell-based; summary of the method: as §1
# Enterococcus faecium = assay: Depolarization of cytoplasmic membrane in Enterococcus faecium ATCC 700221 at MIC measured for 45 mins by DiSC3-(5) dye based assay; type: functional, organism-based
# Summary of the method: (§2)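 Bacteria loaded with membrane-potential dye DiSC3-(5), then treated with peptide at its MIC for the respective strain; depolarization read as rise in dye fluorescence; polymyxin B and levofloxacin as reference antibiotics.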
# B cell = assay: Cytotoxicity against human B-lymphocytes assessed as deleterious effect upto 50 uM by flow cytometry; type: toxicity, cell-based
# Summary of the method: (§3)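 Whole blood from a healthy donor treated with peptides up to 50 μM; effect on B and T lymphocytes, granulocytes and monocytes assessed.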
# K562 [4] = assay: pH-dependent anticancer activity against human K562 cells in RPMI medium at 10 uM incubated for 1 hr; type: functional, cell-based; summary of the method: as §1
# Pseudomonas aeruginosa [5] = assay: Depolarization of cytoplasmic membrane in Pseudomonas aeruginosa PAO1 at MIC measured for 45 mins by DiSC3-(5) dye based assay; type: functional, organism-based; summary of the method: as §2
# Escherichia coli [6] = assay: Depolarization of cytoplasmic membrane in Escherichia coli ATCC 11775 at MIC measured for 45 mins by DiSC3-(5) dye based assay; type: functional, organism-based; summary of the method: as §2
# Acinetobacter baumannii [7] = assay: Induction of outer membrane permeabilization in Acinetobacter baumannii ATCC 19606 measured for 20 mins by NPN uptake assay; type: functional, organism-based
# [8] = Stability in simulated pore POPC lipid bilayer membrane; type: physicochemical
# Summary of the method: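 Coarse-grained MD with the "scaled" Martini force field, peptides in POPC membrane, 51 μs. Counts transmembrane peptides at 51 μs. Water beads within 2 nm vertically of membrane centre and peptide–peptide interaction energy averaged over 48–51 μs. Contacts (salt bridge or stacking) scored below 0.8 nm and called stable if present ≥50% of the time.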
# [9] = Toxicity against reconstructed human skin model assessed as tissue viability at 50 uM incubated for 1 hr followed by compound washout measured after 42 hrs by MTT assay; type: tissue-based, Skin of body; conditions: read-out: Activity
# Summary of the method: (§4)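 Reconstructed human epidermis with stratum corneum, per OECD TG 439 skin irritation guideline. Tissues exposed 1 h to peptide at 50 μM, then 42 h post-treatment incubation. Viability read by MTT. Controls were SDS and melittin.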
# HCT-116 [10] = assay: pH-dependent anticancer activity against human HCT-116 cells in DMEM medium at 10 uM incubated for 1 hr; type: functional, cell-based; summary of the method: as §1
# [11] = Anti-cancer activity against human NHDF cells incubated for 72 hrs by Cell Titer Glo assay; type: toxicity, cell-based
# Acinetobacter baumannii [12] = assay: Depolarization of cytoplasmic membrane in Acinetobacter baumannii ATCC 19606 at MIC measured for 45 mins by DiSC3-(5) dye based assay; type: functional, organism-based; summary of the method: as §2
# Monocyte = assay: Cytotoxicity against human monocytes assessed as deleterious effect upto 50 uM by flow cytometry; type: toxicity, cell-based; summary of the method: as §3
# Klebsiella pneumoniae [13] = assay: Depolarization of cytoplasmic membrane in Klebsiella pneumoniae ATCC 13883 at MIC measured for 45 mins by DiSC3-(5) dye based assay; type: functional, organism-based; summary of the method: as §2
# Klebsiella pneumoniae [14] = assay: Induction of outer membrane permeabilization in Klebsiella pneumoniae ATCC 13883 measured for 20 mins by NPN uptake assay; type: functional, organism-based
# Summary of the method: (§5)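 Outer-membrane permeabilization of Gram-negative bacteria read as rise in fluorescence of the lipophilic dye NPN, which enters only when outer-membrane integrity is compromised. Peptides applied at their MIC against the respective strain; polymyxin B and levofloxacin as reference antibiotics. Triplicates.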
# MOLM-13 = assay: Anti-cancer activity against human MOLM-13 cells incubated for 24 hrs by WST assay; type: functional, cell-based; conditions: MOLM-13, 24 h
# HL-60 [15] = assay: pH-dependent anticancer activity against human HL-60 cells in PBS medium at 10 uM incubated for 1 hr; type: functional, cell-based; summary of the method: as §1
# MCF7 [16] = assay: Induction of apoptosis in human MCF7 cells in DMEM medium at pH 6 assessed as increase in cleaved PARP level at 10 uM; type: functional, cell-based
# Summary of the method: (§6)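 MCF-7 cells treated with peptides at pH 6; apoptosis detected by immunoblotting for cleaved PARP and cleaved caspase-3.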
# K562 [17] = assay: pH-dependent anticancer activity against human K562 cells in DMEM medium at 10 uM incubated for 1 hr; type: functional, cell-based; summary of the method: as §1
# [18] = Toxicity against reconstructed human skin model assessed as irritation at 50 uM incubated for 1 hr followed by compound washout measured after 42 hrs by MTT assay; type: tissue-based, Skin of body; summary of the method: as §4
# HCT-116 [19] = assay: pH-dependent anticancer activity against human HCT-116 cells in PBS medium at 10 uM incubated for 1 hr; type: functional, cell-based; summary of the method: as §1
# [20] = Anti-cancer activity against human MEC-1 cells incubated for 24 hrs by WST assay; type: functional, cell-based; conditions: MEC1, 24 h
# Pseudomonas aeruginosa [21] = assay: Induction of outer membrane permeabilization in Pseudomonas aeruginosa PAO1 measured for 20 mins by NPN uptake assay; type: functional, organism-based; summary of the method: as §5
# Staphylococcus carnosus = assay: Antimicrobial activity against Staphylococcus carnosus CCM 4838T incubated for 24 hrs by broth microdilution assay; type: functional
# Escherichia coli [22] = assay: Induction of outer membrane permeabilization in Escherichia coli ATCC 11775 measured for 20 mins by NPN uptake assay; type: functional, organism-based
# MCF7 [23] = assay: pH-dependent anticancer activity against human MCF7 cells in PBS medium at 10 uM incubated for 1 hr; type: functional, cell-based; summary of the method: as §1
# MCF7 [24] = assay: pH-dependent anticancer activity against human MCF7 cells in RPMI medium at 10 uM incubated for 1 hr; type: functional, cell-based; summary of the method: as §1
# MCF7 [25] = assay: Induction of apoptosis in human MCF7 cells in DMEM medium at pH 6 assessed as increase in cleaved capase-3 level at 10 uM; type: functional, cell-based; summary of the method: as §6
# [26] = Cytotoxicity against human granulocytes assessed as deleterious effect upto 50 uM by flow cytometry; type: toxicity, cell-based; conditions: granulocyte; summary of the method: as §3
# T-cell line = assay: Cytotoxicity against human T-lymphocytes assessed as deleterious effect upto 50 uM by flow cytometry; type: toxicity, cell-based; summary of the method: as §3
# [27] = Toxicity in neutropenic CD-1 mouse deep thigh infection model infected with Acinetobacter baumannii ATCC 19606 assessed as body weight change at 1.33 mg/kg, ip measured after 4 days; type: organism-based; conditions: in vivo, 96 h, time 4 day
# Summary of the method: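 Neutropenic mice infected intramuscularly in the right thigh with 10⁶ cells per mL of A. baumannii ATCC 19606. […] Body weight monitored for toxicity. Euthanasia 4 days post-infection (day 8). n = 6 per group, from three inocula.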
# HL-60 [28] = assay: Anti-cancer activity against human HL-60 cells at 10 uM incubated for 30 mins; type: functional, cell-based
# HL-60 [29] = assay: pH-dependent anticancer activity against human HL-60 cells in RPMI medium at 10 uM incubated for 1 hr; type: functional, cell-based; summary of the method: as §1
# MCF7 [30] = assay: pH-dependent anticancer activity against human MCF7 cells in DMEM medium at 10 uM incubated for 1 hr; type: functional, cell-based; summary of the method: as §1
# SUD4 = assay: Anti-cancer activity against human SU-DHL-4 cells incubated for 24 hrs by WST assay; type: functional, cell-based; conditions: SU-DHL-4, 24 h
# Staphylococcus aureus = assay: Depolarization of cytoplasmic membrane in Staphylococcus aureus ATCC 12600 at MIC measured for 45 mins by DiSC3-(5) dye based assay; type: functional, organism-based; summary of the method: as §2
# K562 [31] = assay: pH-dependent anticancer activity against human K562 cells in PBS medium at 10 uM incubated for 1 hr; type: functional, cell-based; summary of the method: as §1
substance,measurement,setting,value
H-HHHHLKKILKKLFQFINQLDNQLQDIHHHH-OH,Activity,HL-60 [1],Active
same,Activity,Acinetobacter baumannii [2],inactive
same,Activity,HCT-116 [3],Active
same,Activity,Enterococcus faecium,Active
same,Activity,B cell,Non-Toxic
same,Activity,K562 [4],Active
same,Activity,Pseudomonas aeruginosa [5],Active
same,Activity,Escherichia coli [6],Active
same,Activity,Acinetobacter baumannii [7],inactive
same,Stability,[8],Stable
same,"viability at 1 h, 50 µM",[9],100%
same,Activity,HCT-116 [10],Active
same,IC50 at 72 h,[11],> 200 µM
same,Activity,Acinetobacter baumannii [12],Active
same,Activity,Monocyte,Non-Toxic
same,Activity,Klebsiella pneumoniae [13],Active
same,Activity,Klebsiella pneumoniae [14],Active
same,IC50,MOLM-13,1 µM
same,Activity,HL-60 [15],Active
same,Activity,MCF7 [16],Active
same,Activity,K562 [17],Active
same,Activity,[18],Non-Toxic
same,Activity,HCT-116 [19],Active
same,IC50,[20],1 µM
same,Activity,Pseudomonas aeruginosa [21],Active
same,MIC,Staphylococcus carnosus,> 50 µM
same,Activity,Escherichia coli [22],Active
same,Activity,MCF7 [23],Active
same,Activity,MCF7 [24],Active
same,Activity,MCF7 [25],Active
same,Activity,[26],Non-Toxic
same,Activity,T-cell line,Non-Toxic
same,Activity,[27],Non-Toxic
same,Activity,HL-60 [28],Active
same,Activity,HL-60 [29],Active
same,Activity,MCF7 [30],Active
same,IC50,SUD4,1 µM
same,Activity,Staphylococcus aureus,Active
same,Activity,K562 [31],Active
